Source: ChEMBL document CHEMBL6177921, “Enhancing the antimycobacterial efficacy of pyridine-4-carbohydrazide: linkage to additional antimicrobial agents via oxocarboxylic acids” (RSC Med Chem, 2025)
Values after ≈ are worked out from the molar mass of the structure shown.

Legend:
Mycobacterium avium [1] = test: Antimycobacterial activity against INH/RIF/rifabutin/OFX/EMB resistant Mycobacterium avium CNCTC 330/88 assessed as bacterial growth inhibition incubated for 21 days by two-fold serial dilution method; assay type: functional; conditions: CNCTC 330/88, 504 h, time 21 day
How it was run: (§1)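 M. avium CNCTC 330/88 (stock suspension dilution 10−5) grown in Šula's semisynthetic liquid medium; two-fold serial dilutions 1000 to 1 μM from DMSO stocks (final DMSO 1.0% v/v); final load 1.5 × 10^5 CFU mL−1; MIC read visually as lowest concentration giving complete growth inhibition after 14 and 21 days.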

Mycobacterium avium [2] = test: Antimycobacterial activity against INH/RIF/rifabutin/OFX/EMB resistant Mycobacterium avium CNCTC 330/88 assessed as bacterial growth inhibition incubated for 14 days by two-fold serial dilution method; assay type: functional; conditions: CNCTC 330/88, 336 h, time 14 day; how it was run: as §1
[3] = Hemolytic activity in human Red blood cells assessed as effect of lipid bilayer membrane incubated for 1 hr by absorbance based spectrophotometric analysis; assay type: toxicity, cell-based; conditions: erythrocyte
How it was run: (§2)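 Human erythrocyte suspension mixed 1:1 with compound in Hartmann's solution at final 125 μM, final DMSO 1.0% (v/v), 37 °C for 1 h. After centrifugation, released haemoglobin in the supernatant was read at 405 nm. Negative control was hRBCs with 1.0% DMSO; positive control was hRBCs sonicated for 1 min.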

Mycobacterium kansasii [4] = test: Antimycobacterial activity against multi-drug resistant Mycobacterium kansasii clinical isolate CNCTC 6509/96 assessed as bacterial growth inhibition incubated for 21 days by two-fold serial dilution method; assay type: functional; conditions: CNCTC 6509/96, 504 h, time 21 day
How it was run: (§3)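 M. kansasii clinical isolate 6509/96 (stock dilution 10−4) in Šula's semisynthetic liquid medium; two-fold serial dilutions 1000 to 1 μM, DMSO final 1.0% v/v; final load 1.5 × 10^5 CFU mL−1; MIC read visually as complete growth inhibition at 7, 14 and 21 days.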

Mycobacterium kansasii [5] = test: Antimycobacterial activity against INH/RIF/rifabutin/OFX/EMB Mycobacterium kansasii CNCTC 6509/96 clinical isolate assessed as bacterial growth inhibition incubated for 7 days by two-fold serial dilution method; assay type: functional; conditions: CNCTC 6509/96, 168 h, time 7 day
How it was run: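 Šula's liquid semisynthetic medium; M. kansasii clinical isolate 6509/96 used at stock dilution 10−4, final ~1.5 × 10^5 CFU mL−1. Two-fold dilutions ran 1000–1 μM with final DMSO 1.0% (v/v). MIC was read visually as complete growth inhibition after 7, 14 and 21 days.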

Mycobacterium kansasii [6] = test: Antimycobacterial activity against multi-drug resistant Mycobacterium kansasii CNCTC 6509/96 clinical isolate assessed as bacterial growth inhibition incubated for 14 days by two-fold serial dilution method; assay type: functional; conditions: CNCTC 6509/96, 336 h, time 14 day; how it was run: as §3
[7] = system: Mycobacterium tuberculosis; test: Antimycobacterial activity against Mycobacterium tuberculosis H37Rv CNCTC 331/88 assessed as bacterial growth inhibition incubated for 21 days by two fold serial dilution method; assay type: functional; conditions: H37Rv CNCTC 331/88, 504 h, time 21 day
[8] = system: Mycobacterium tuberculosis; test: Antimycobacterial activity against multidrug sensitive Mycobacterium tuberculosis H37Rv CNCTC 331/88 assessed as bacterial growth inhibition incubated for 14 days by two-fold serial dilution method; assay type: functional; conditions: H37Rv CNCTC 331/88, 336 h, time 14 day
[9] = system: Staphylococcus epidermidis; test: Antibacterial activity against Staphylococcus epidermidis ATCC 12228 assessed as bacterial growth inhibition incubated for 24 to 48 hrs by broth microdilution method; assay type: functional; conditions: time 24-48 hrs
How it was run: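 Broth microdilution in cation-adjusted Mueller-Hinton broth, adapted from EUCAST. Compounds were tested at 0.98–500 μM with final DMSO ≤1.0% (v/v). Inoculum came from 16–24 h cultures, final ~5 × 10^5 CFU mL−1. Plates were incubated statically, dark and humidified, at 35 ± 2 °C. MIC was read by eye at 24 and 48 h as the lowest concentration with no visible growth.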

[10] = Hemolytic activity in human Red blood cells assessed as hemolysis rate incubated for 1 hr by absorbance based spectrophotometric analysis relative to control; assay type: toxicity, cell-based, Erythrocyte; conditions: read-out: Activity; how it was run: as §2

Structure (SMILES) | MIC (Mycobacterium avium [1]) [µM] | MIC (Mycobacterium avium [2]) [µM] | Activity [3] | MIC (Mycobacterium kansasii [4]) [µM] | MIC (Mycobacterium kansasii [5]) [µM] | MIC (Mycobacterium kansasii [6]) [µM] | MIC [7] [µM] | MIC [8] [µM] | MIC [9] [µM] | hemolysis at 1 h [10] [%]
C/C(=N\NC(=O)c1ccncc1)C(=O)Nc1ccc(Sc2ccc([N+](=O)[O-])cc2)cc1 | 500 (≈ 218 µg/mL) | 500 (≈ 218 µg/mL) | Non-toxic | 2 (≈ 0.871 µg/mL) | 1 (≈ 0.435 µg/mL) | 1 (≈ 0.435 µg/mL) | 0.25 (≈ 0.109 µg/mL) | 0.25 (≈ 0.109 µg/mL) |  | 
C/C(=N\NC(=O)c1ccncc1)C(=O)NNC(N)=S | 1000 (≈ 280 µg/mL) | 1000 (≈ 280 µg/mL) |  | 32 (≈ 8.97 µg/mL) | 16 (≈ 4.49 µg/mL) | 32 (≈ 8.97 µg/mL) | 2 (≈ 0.561 µg/mL) | 1 (≈ 0.28 µg/mL) | 125 (≈ 35 µg/mL) | 
COC(=O)c1ccc(NC(=O)/C(C)=N/NC(=O)c2ccncc2)cc1O | ≥ 1000 | ≥ 1000 |  | 16 (≈ 5.7 µg/mL) | 8 (≈ 2.85 µg/mL) | 16 (≈ 5.7 µg/mL) | 0.5 (≈ 0.178 µg/mL) | 0.5 (≈ 0.178 µg/mL) | 125 (≈ 44.5 µg/mL) | 
COc1nc2ccc(Br)cc2cc1[C@@H](c1ccccc1)[C@@](O)(CCN(C)C)c1cccc2ccccc12 [BEDAQUILINE] |  |  | Toxic |  |  |  |  |  |  | 
CC[C@@H](CO)NCCN[C@@H](CC)CO [ETHAMBUTOL] |  |  |  |  |  |  |  |  |  | 0.01
NNC(=O)c1ccncc1 [ISONIAZID] | > 250 | > 250 |  | 16 (≈ 2.19 µg/mL) | 8 (≈ 1.1 µg/mL) | 8 (≈ 1.1 µg/mL) | 1 (≈ 0.137 µg/mL) | 1 (≈ 0.137 µg/mL) |  | 0.01
NC(=O)c1cnccn1 [PYRAZINAMIDE] |  |  |  |  |  |  |  |  |  | 0.01
CO[C@H]1/C=C/O[C@@]2(C)Oc3c(C)c(O)c4c(O)c(c(/C=N/N5CCN(C)CC5)c(O)c4c3C2=O)NC(=O)/C(C)=C\C=C\[C@H](C)[C@H](O)[C@@H](C)[C@@H](O)[C@@H](C)[C@H](OC(C)=O)[C@@H]1C [RIFAMPIN] |  |  |  |  |  |  |  |  |  | 0.01
